Calls of active or inactive are those of the source. The calls are words filed in the database; no cut-off is given here.
Legend:
HCT-116 [1] = test: Antitumor activity against human HCT116 cells xenografted in nude mouse assessed reduction in tumor size at 10 mg/kg, sc administered for 14 consecutive days; assay type: functional, organism-based
In short: (§1)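 HCT116 xenografts in young SPF nude mice, n=6 per group. Compound given at 10 mg/kg subcutaneously, […]; the control group received N.S. End-point tumour weight, tumour growth and body weight were recorded. End-point tumours were H&E stained to assess tissue damage. Weights were compared by unpaired t test.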

HCT-116 [2] = test: Antiproliferative activity against human HCT116 cells after 5 days by EZMTT reagent-based assay relative to control; assay type: functional
HCT-116 [3] = test: Antitumor activity against human HCT116 cells xenografted in nude mouse assessed induction of tumor necrosis at 10 mg/kg, […] by hematoxylin and eosin staining-based assay; assay type: functional, organism-based
[4] = Retention time of compound in mouse liver microsomes at 50 uM by LC-MS/MS analysis; assay type: ADME, Microsome
H22 [5] = test: Antiproliferative activity against mouse H22 cells after 5 days by EZMTT reagent-based assay relative to control; assay type: functional
H22 [6] = test: Antitumor activity against mouse H22 cells transplanted in ICR mouse assessed as reduction in tumor weight at 10 mg/kg, sc administered once daily for 10 consecutive days relative to control; assay type: functional
In short: (§2)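 H22 liver cancer model in young SPF ICR mice, n=10 per group. Compound given subcutaneously once daily at 10 mg/kg, 10 injections; the control group received N.S. End-point tumour size and weight, body weight and survival were recorded. Treated groups were compared with control by unpaired t test.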

A549 [7] = test: Induction of ROS generation in human A549 cells at 10 uM after 12 hrs by DCFH-DA staining-based fluorescence microscopic analysis; assay type: functional, cell-based
In short: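 A549 cells were seeded at 10000 per well and exposed to compound at 0, 3 or 10 µM for 12 h. ROSUP at 100 µg/ml served as the positive control, alongside untreated cells. ROS was then assessed.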

[8] = Metabolic stability in ICR mouse blood after 2 hrs by HPLC analysis; assay type: ADME, tissue-based
In short: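 Compound was incubated in blood for 2 h and its remaining concentration was quantified by HPLC.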

HCT-116 [9] = test: Antiproliferative activity against human HCT116 cells after 5 days by EZMTT reagent-based assay; assay type: functional, cell-based; conditions: HCT-116, 120 h
H22 [10] = test: Antitumor activity against mouse H22 cells transplanted in ICR mouse assessed as reduction in tumor size at 10 mg/kg, sc administered once daily for 10 consecutive days relative to control; assay type: functional, organism-based; in short: as §2
[11] = Metabolic stability in mouse liver microsomes at 50 uM after 4 hrs in presence of NADPH by HPLC analysis; assay type: ADME, Microsome; conditions: read-out: Stability
In short: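 Compound was incubated with mouse liver microsomes for 4 h, with coumarin as the control. The remaining level was quantified by HPLC using UV absorbance at 254 nm.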

CAKI-1 [12] = test: Antiproliferative activity against human Caki1 cells after 5 days by EZMTT reagent-based assay relative to control; assay type: functional
[13] = Drug metabolism mouse liver microsomes assessed as metabolite formation due to loss of terminal pyridine and oxygen at 50 uM by LC-MS/MS analysis; assay type: ADME, Microsome
H22 [14] = test: Antiproliferative activity against mouse H22 cells after 5 days by EZMTT reagent-based assay; assay type: functional, cell-based; conditions: H22, 120 h
A549 [15] = test: Antiproliferative activity against human A549 cells after 5 days by EZMTT reagent-based assay relative to control; assay type: functional
[16] = Inhibition of GDH (unknown origin) using NADP+ and glutamate as substrate preincubated for 0.5 hrs followed by substrate addition and measured after 1 hr by EZMTT reagent-based UV-Vis absorbance assay; set-up: species or system Homo sapiens
HCT-116 [17] = test: Antitumor activity against human HCT116 cells xenografted in nude mouse assessed reduction in tumor weight at 10 mg/kg, sc administered for 14 consecutive days; assay type: functional, organism-based; in short: as §1
[18] = Drug level in tumor of mouse H22 cells transplanted ICR mouse at 10 mg/kg, sc administered once daily for 10 consecutive days by HPLC analysis; assay type: ADME, organism-based, Neoplasm; conditions: in vivo
In short: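 Compound accumulation was measured in end-point tumours from H22-bearing ICR mice after once-daily subcutaneous 10 mg/kg dosing, 10 injections. Tumour content was analysed by HPLC.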

H22 [19] = test: Antitumor activity against mouse H22 cells transplanted in ICR mouse assessed as increase in mouse survival at 10 mg/kg, sc administered once daily for 10 consecutive days relative to control; assay type: functional, organism-based
CAKI-1 [20] = test: Antiproliferative activity against human Caki1 cells after 5 days by EZMTT reagent-based assay; assay type: functional, cell-based; conditions: CAKI-1, 120 h
A549 [21] = test: Antiproliferative activity against human A549 cells after 5 days by EZMTT reagent-based assay; assay type: functional, cell-based; conditions: A549, 120 h
HCT-116 [22] = test: Antitumor activity against human HCT116 cells xenografted in nude mouse assessed reduction in tumor weight at 10 mg/kg, […] relative to control; assay type: functional; set-up: scale not given: the % may be the effect or the level left

## O=C(Cc1cccc(OC(F)(F)F)c1)Nc1ccc(CCCCc2nnc(NC(=O)Cc3ccccn3)s2)nn1
HCT-116 [1]
  Activity: Active
HCT-116 [2]
  Imax: 90%
HCT-116 [3]
  Activity: Active
[4]
  Retention_time: 7.97 min
H22 [5]
  Imax: 44%
H22 [6]
  Activity: Active
A549 [7]
  Activity: Active
[8]
  Stability: Stable
HCT-116 [9]
  IC50: 0.028 µM
H22 [10]
  Activity: Active
[11]
  remaining at 4 h, 50 µM: 46%
CAKI-1 [12]
  Imax: 88%
[13]
  Drug metabolism: Metabolite_Detected
H22 [14]
  IC50: > 10 µM
A549 [15]
  Imax: 82%
[16]
  IC50: > 13 µM
HCT-116 [17]
  Activity: Active

## O=C(Cc1cccc(OC(F)(F)F)c1)Nc1ccc(CCCCc2nnc(NC(=O)Cc3ccccn3)[se]2)nn1
[18]
  Drug uptake: Active
H22 [19]
  Activity: Active
HCT-116 [2]
  Imax: 90%
CAKI-1 [20]
  IC50: 0.019 µM
HCT-116 [3]
  Activity: Active
[4]
  Retention_time: 8.2 min
H22 [5]
  Imax: 75%
A549 [7]
  Activity: Active
A549 [21]
  IC50: 0.017 µM
[8]
  Stability: Stable
HCT-116 [9]
  IC50: 0.009 µM
H22 [10]
  Activity: Active
[11]
  remaining at 4 h, 50 µM: 50%
CAKI-1 [12]
  Imax: 89%
H22 [14]
  IC50: 6.78 µM
A549 [15]
  Imax: 82%
[16]
  IC50: > 13 µM
HCT-116 [22]
  Activity: 40%

Source: ChEMBL document CHEMBL4368901 (J Med Chem, 2019)
